Reference: ChEMBL document CHEMBL1649230, “Aryl rhodanines specifically inhibit staphylococcal and enterococcal biofilm formation” (Antimicrob Agents Chemother, 2009)

Legend:
Enterococcus gallinarum [1] = assay: Antimicrobial activity against vancomycin-resistant Enterococcus gallinarum isolate 2392 on medical grade silicone disk assessed as inhibition of bacterial biofilm after 18 hrs by broth microdilution method; format: functional
Outline: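 Medical-grade silicone disks glued to 24-well plate bottoms. Compound added to a 1:100 overnight-culture inoculum (0.5× TSB, 1% glucose) at 2% DMSO final; ≥3 wells each, ~18 h at 37°C. Washed with water, heat-fixed 60°C 60 min, stained with 0.06% crystal violet, eluted with 30% acetic acid, OD600 read. Repeated ≥3 times.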

Staphylococcus aureus [2] = assay: Antimicrobial activity against Staphylococcus aureus ATCC 35556 assessed as inhibition of bacterial biofilm formation after 18 hrs by broth microdilution method in presence of 5 ug/ml fibronectin; format: functional
Outline: (§1)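 Polystyrene 96-well wells precoated with 100 μl fibronectin or fibrinogen (0–20 μg protein/ml) for 24 h at 4°C. Wells then washed with sterile water. The standard MBIC biofilm assay followed: 0.5× TSB with 1% glucose, 2% DMSO, 18 h at 37°C, crystal violet read at OD600.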

Staphylococcus aureus [3] = assay: Antimicrobial activity against Staphylococcus aureus ATCC 35556 assessed as inhibition of bacterial biofilm formation after 18 hrs by broth microdilution method in presence of 20 ug/ml fibronectin; format: functional; outline: as §1
Enterococcus faecalis [4] = assay: Antimicrobial activity against vancomycin-resistant Enterococcus faecalis ATCC 51299 assessed as inhibition of bacterial biofilm after 18 hrs by broth microdilution method; format: functional
Outline: (§2)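 Biofilm MBIC on tissue culture-treated polystyrene 96-well plates. Twofold dilutions, 0.2 to 100 μM final, with 2% DMSO final. Inoculum was an overnight culture diluted 1:100 (~5 × 10^6 cells/well) in 0.5× TSB plus 1% glucose, grown 18 h at 37°C. Wells washed, heat-fixed 60°C 60 min, stained with 0.06% crystal violet, OD600 read. MBIC is the lowest concentration giving ≥80% inhibition versus untreated; geometric mean of ≥3 experiments.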

Enterococcus gallinarum [5] = assay: Antimicrobial activity against vancomycin-resistant Enterococcus gallinarum isolate 2392 assessed as inhibition of bacterial biofilm after 18 hrs by broth microdilution method; format: functional; outline: as §2
[6] = tested on: Staphylococcus epidermidis; assay: Antimicrobial activity against Staphylococcus epidermidis 1457 assessed as inhibition of bacterial biofilm after 18 hrs by broth microdilution method; format: functional
Outline: (§3)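 Static biofilm in tissue culture-treated polystyrene 96-well plates in 0.5× TSB with 1% glucose. Overnight culture diluted 1:100 gives about 5 × 10^6 cells/well. Compound 2-fold series, final 0.2–100 μM, 2% DMSO. Incubated 18 h at 37°C. Washed, heat-fixed 60°C for 60 min, stained with 0.06% crystal violet, read at OD600. MBIC is the lowest concentration giving ≥80% inhibition versus untreated. Geometric mean of ≥3 independent experiments.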

Enterococcus faecium = assay: Antimicrobial activity against vancomycin-resistant Enterococcus faecium isolate F1181 assessed as inhibition of bacterial biofilm after 18 hrs by broth microdilution method; format: functional; outline: as §2
Staphylococcus aureus [7] = assay: Antimicrobial activity against Staphylococcus aureus ATCC 35556 assessed as inhibition of bacterial biofilm formation after 18 hrs by broth microdilution method in presence of 2 ug/ml fibronectin; format: functional; outline: as §1
[8] = tested on: Staphylococcus epidermidis; assay: Antimicrobial activity against Staphylococcus epidermidis ATCC 35984 assessed as inhibition of bacterial biofilm after 18 hrs by broth microdilution method; format: functional; outline: as §3
Staphylococcus aureus [9] = assay: Antimicrobial activity against community acquired methicillin-susceptible Staphylococcus aureus assessed as inhibition of bacterial biofilm after 18 hrs by broth microdilution method; format: functional; outline: as §3
Enterococcus faecalis [10] = assay: Antimicrobial activity against vancomycin-resistant Enterococcus faecalis isolate F317 assessed as inhibition of bacterial biofilm after 18 hrs by broth microdilution method; format: functional; outline: as §2
Staphylococcus aureus [11] = assay: Antimicrobial activity against hospital acquired methicillin-resistant Staphylococcus aureus isolate 1094 assessed as inhibition of bacterial biofilm after 18 hrs by broth microdilution method; format: functional; outline: as §2
Staphylococcus aureus [12] = assay: Antimicrobial activity against community acquired methicillin-resistant Staphylococcus aureus isolate 24209 assessed as inhibition of bacterial biofilm after 18 hrs by broth microdilution method; format: functional; outline: as §2
Staphylococcus aureus [13] = assay: Antimicrobial activity against community acquired Staphylococcus aureus NCTC 8325 assessed as inhibition of bacterial biofilm after 18 hrs by broth microdilution method; format: functional; outline: as §3
[14] = tested on: Staphylococcus epidermidis; assay: Antimicrobial activity against coagulase-negative Staphylococcus epidermidis isolate WTBF-47 assessed as inhibition of bacterial biofilm after 18 hrs by broth microdilution method; format: functional; outline: as §3
[15] = Cytotoxicity against human HeLa cells after 3 days by MTT assay; format: cell-based
Outline: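 HeLa cells were seeded at 4 × 10^3 per well with or without serial dilutions of compound in DMSO. Plates were incubated 3 days at 37°C in minimal essential medium with 10% calf serum, and viability was read by MTT. CC50 was the concentration that reduced MTT-to-formazan conversion by 50%.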

Staphylococcus aureus [16] = assay: Antimicrobial activity against Staphylococcus aureus ATCC 35556 assessed as inhibition of bacterial biofilm formation after 18 hrs by broth microdilution method in presence of 1 ug/ml fibronectin; format: functional; outline: as §1
Staphylococcus aureus [17] = assay: Antimicrobial activity against methicillin-susceptible Staphylococcus aureus on medical grade silicone disk assessed as inhibition of bacterial biofilm after 18 hrs by broth microdilution method; format: functional
Outline: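 S. aureus ATCC 35556 biofilms were grown on autoclaved medical-grade silicone disks fixed in 24-well plates. The inoculum was a 1:100 dilution of an overnight culture in 0.5× TSB with 1% glucose, with compound at 0× to 8× MBIC and 2% DMSO final, in at least three wells. Plates were held about 18 h at 37°C, water-washed, heat-fixed at 60°C for 60 min, and stained with 0.06% CV. CV was eluted in 30% acetic acid and read at OD600, averaging three disks; runs were repeated ≥3 times.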

Enterococcus faecalis [18] = assay: Antimicrobial activity against Enterococcus faecalis isolate F177 on medical grade silicone disk assessed as inhibition of bacterial biofilm after 18 hrs by broth microdilution method
Pseudomonas aeruginosa = assay: Antimicrobial activity against Pseudomonas aeruginosa PAO1 assessed as inhibition of bacterial biofilm after 18 hrs by broth microdilution method; format: functional
Outline: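 Polystyrene plates with breathable lids in 1× TSB (0.25% glucose), 37°C for 18 h. Biofilms form at the air-liquid interface. Stained with crystal violet, dye eluted with 30% acetic acid, OD read. Compound 2-fold series, final 0.2–100 μM in 2% DMSO. MBIC taken at ≥80% inhibition versus untreated. Geometric mean of ≥3 experiments.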

Staphylococcus aureus [19] = assay: Antimicrobial activity against Staphylococcus aureus ATCC 35556 assessed as inhibition of bacterial biofilm formation after 18 hrs by broth microdilution method in presence of 1 ug/ml fibrinogen; format: functional; outline: as §1
Staphylococcus aureus [20] = assay: Antimicrobial activity against Staphylococcus aureus ATCC 35556 assessed as inhibition of bacterial biofilm formation after 18 hrs by broth microdilution method in presence of 10 ug/ml fibronectin; format: functional; outline: as §1
[21] = tested on: Staphylococcus epidermidis; assay: Antimicrobial activity against coagulase-negative Staphylococcus epidermidis isolate WTBF-46 assessed as inhibition of bacterial biofilm after 18 hrs by broth microdilution method; format: functional; outline: as §3
[22] = tested on: Staphylococcus epidermidis; assay: Antimicrobial activity against coagulase-negative Staphylococcus epidermidis isolate WTBF-48 assessed as inhibition of bacterial biofilm after 18 hrs by broth microdilution method; format: functional; outline: as §3
[23] = tested on: Staphylococcus epidermidis; assay: Antimicrobial activity against Staphylococcus epidermidis O-47 assessed as inhibition of bacterial biofilm after 18 hrs by broth microdilution method; format: functional; outline: as §3
Enterococcus faecalis [24] = assay: Antimicrobial activity against vancomycin-resistant Enterococcus faecalis ATCC 51575 assessed as inhibition of bacterial biofilm after 18 hrs by broth microdilution method; format: functional; outline: as §2

| SMILES | MBIC (Staphylococcus aureus [2]) | MBIC (Staphylococcus aureus [3]) | MBIC [6] | MBIC (Enterococcus faecium) | MBIC (Staphylococcus aureus [7]) | MBIC [8] | MBIC (Staphylococcus aureus [9]) | MBIC (Enterococcus faecalis [10]) | MBIC (Staphylococcus aureus [11]) | MBIC (Staphylococcus aureus [12]) | MBIC (Staphylococcus aureus [13]) | MBIC [14] | CC50 at 72 h [15] | MBIC (Staphylococcus aureus [16]) | MBIC90 (Staphylococcus aureus [17]) | MBIC90 (Enterococcus faecalis [18]) | MBIC (Pseudomonas aeruginosa) | MBIC (Staphylococcus aureus [19]) | MBIC (Staphylococcus aureus [20]) | MBIC [21] | also measured |
| --- | --- | --- | --- | --- | --- | --- | --- | --- | --- | --- | --- | --- | --- | --- | --- | --- | --- | --- | --- | --- | --- |
| CCOc1cc(/C=C2\SC(=S)N(c3ccc(F)cc3)C2=O)ccc1O | 3.125 µM | 6.25 µM | 42 µM | >=100 uM | 3.125 µM | 17.7 µM | 14.9 µM | 25 µM | 100 µM | 100 µM | 25 µM | 29.7 µM | ≥ 100 µM | 3.125 µM | 79.4 µM | >=100 uM | >=100 uM | 3.125 µM | 6.25 µM | 50 µM | MBIC90 (Enterococcus gallinarum [1]): >=100 uM; MBIC (Enterococcus faecalis [4]): 12.5 µM; MBIC (Enterococcus gallinarum [5]): 84.1 µM; MBIC [22]: 25 µM; MBIC [23]: 50 µM |
| CCOc1cc(/C=C2\SC(=S)N(c3cccnc3)C2=O)ccc1O | 12.5 µM | 12.5 µM | 12.5 µM | >=100 uM | 12.5 µM | 12.5 µM | 12.5 µM | 15.7 µM | 25 µM | 25 µM | 12.5 µM | 12.5 µM | ≥ 100 µM | 12.5 µM | 25 µM | 19.8 µM | >=100 uM | 12.5 µM | 12.5 µM | 25 µM | MBIC (Enterococcus faecalis [4]): 8.8 µM; MBIC (Enterococcus faecalis [24]): 21 µM; MBIC [22]: 17.7 µM; MBIC [23]: 59.5 µM |
| C=CCOc1cc(/C=C2\SC(=S)N(c3ccc(F)cc3)C2=O)ccc1O | 3.125 µM | 3.125 µM | 29.7 µM | >=100 uM | 3.125 µM | 17.7 µM | 10.5 µM | 100 µM | 100 µM | 100 µM | 14.9 µM | 29.7 µM | 76.4 µM | 3.125 µM | 100 µM | 100 µM | >=100 uM | 3.125 µM | 3.125 µM | 70.7 µM | MBIC90 (Enterococcus gallinarum [1]): 100 µM; MBIC (Enterococcus gallinarum [5]): >=100 uM; MBIC (Enterococcus faecalis [24]): 35.4 µM; MBIC [22]: 12.5 µM; MBIC [23]: 59.5 µM |
| CCOc1cc(/C=C2\SC(=S)N(c3cccc(F)c3)C2=O)ccc1O | 6.25 µM | 6.25 µM | 50 µM | >=100 uM | 6.25 µM | 25 µM | 14.9 µM | 100 µM | 100 µM | 100 µM | 25 µM | 42 µM | ≥ 100 µM | 6.25 µM | 70.7 µM | >=100 uM | >=100 uM | 6.25 µM | 6.25 µM | 59.5 µM | MBIC90 (Enterococcus gallinarum [1]): >=100 uM; MBIC (Enterococcus faecalis [4]): 25 µM; MBIC (Enterococcus gallinarum [5]): 50 µM; MBIC (Enterococcus faecalis [24]): 63 µM; MBIC [22]: 50 µM; MBIC [23]: 100 µM |
